Only some compounds are listed: those with a hit (about 0.92% of all), similar ones and a draw of the others.
Glyco luc inh: N-linked glycosylation inhibition; D54 ERlucT glycosylation luciferase reporter, 24 h; percent of 100 nM tunicamycin response; 360,000 compounds, 0.23% hits; reporter increase, % at 12.5 µM;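 active = mean luciferase reporter signal, scaled so untreated is 0 and the glycosylation-blocking control 100, at or above a set limit in every replicate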;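 note: luciferase carries N-glycosylation sites so blocking glycosylation raises the light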
RAD52 inh: blocks human RAD52 DNA annealing. recombinant RAD52 DNA annealing, FRET fluorescence. inhibition, % at 18.7 µM. 360,000 compounds, 0.46% hits;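 active = every replicate showing at least 50% inhibition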
RAD54 inh: RAD54 (human) branch migration inhibition; inhibition, % at 10.4 µM; Q92698; 360,000 compounds, 0.14% hits; RAD54 Holliday junction branch migration, FAM/BHQ fluorescence; AID 602329;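 active = mean normalized replicate activity at least 40 and at least half of replicates scoring 40 or more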;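 note: inhibitors cause a drop in the FAM fluorescence signal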
AF4-AF9 inh: inhibitors of human MLL-AF4/AF9 interaction | P42568 | AlphaScreen, biotin-AF4 peptide binding to FLAG-AF9 | inhibition, % at 10 µM | 350,000 compounds, 0.47% hits;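 active = every replicate reaching a set inhibition limit, whatever the replicate mean, cut at about 25% in these data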
Target sequence (P42568 whole entry, looked up): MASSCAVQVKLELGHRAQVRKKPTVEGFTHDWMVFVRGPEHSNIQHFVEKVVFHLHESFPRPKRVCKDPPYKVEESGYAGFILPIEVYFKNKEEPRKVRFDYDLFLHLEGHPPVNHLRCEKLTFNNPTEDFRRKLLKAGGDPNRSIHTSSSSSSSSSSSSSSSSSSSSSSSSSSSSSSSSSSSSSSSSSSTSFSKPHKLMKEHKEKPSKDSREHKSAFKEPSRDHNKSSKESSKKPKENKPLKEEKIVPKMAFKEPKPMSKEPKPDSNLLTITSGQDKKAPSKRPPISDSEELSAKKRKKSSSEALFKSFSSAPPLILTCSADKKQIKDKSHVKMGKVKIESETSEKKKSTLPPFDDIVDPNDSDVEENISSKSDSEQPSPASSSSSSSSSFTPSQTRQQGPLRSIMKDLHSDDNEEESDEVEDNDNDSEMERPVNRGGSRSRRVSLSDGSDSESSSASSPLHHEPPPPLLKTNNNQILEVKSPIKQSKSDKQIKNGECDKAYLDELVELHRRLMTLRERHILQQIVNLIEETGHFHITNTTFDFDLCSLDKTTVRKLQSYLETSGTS
FN deposition inh: fibronectin deposition inhibition; AH1F fibroblasts, Alexa488-fibronectin deposition fluorescence, overnight; 350,000 compounds, 0.086% hits; inhibition, % at 12.6 µM; AID 743247;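 active = mean inhibition across replicates of 30% or more, regardless of how many single replicates reach that level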
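Test system: AH1F fibroblast monolayer depositing Alexa488-labelled fibronectin into matrix. Input: 10000 cells per well. Technique: fluorescence, ex 485 nm, em 525 nm. Buffer or medium: DMEM plus 2% serum, read in PBS. Timing: 1 h cell adhesion before compound, then overnight fibronectin incubation. Compound: single dose, pinned. Read-out basis: inhibition from reduced deposited-fibronectin fluorescence.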
Numbers stand for hits; - = inactive; ? = inconclusive; . = not tested or not shown.

SMILES	Glyco luc inh	RAD52 inh	RAD54 inh	AF4-AF9 inh	FN deposition inh
CC(=O)Nc1cccc(-c2ccnc3c2CC(C)(C(=O)Nc2cccc(C(F)(F)F)c2)O3)c1 (centres undefined)	-	-	-	-	30
COc1ccc(S(=O)(=O)N2CCC3(CC2)CN(Cc2ccccc2OC)[C@@H](CO)c2[nH]c4cc(OC)ccc4c23)cc1	.	52.2	.	-	.
CNC[C@@H]1Oc2ncc(C#Cc3cccc(F)c3)cc2C(=O)N([C@H](C)CO)C[C@@H]1C	.	-	.	-	-
C[C@H](CO)N1C[C@H](C)[C@H](CN(C)C(=O)c2cnccn2)Oc2ncc(-c3cccc(F)c3)cc2C1=O	.	-	-	-	.
CCOC(=O)N1CCN(Cc2cc(Cl)c3cccnc3c2O)CC1	.	-	.	69.9	-
O=C(COc1ccc2ccc(=O)oc2c1)Nc1ccc(N2CCCCC2)cc1	-	66.0	-	46.9	-
COc1ccc(NC(=O)N2CCCCN3[C@H](CO)[C@H](c4ccc(C#Cc5ccccc5)cc4)[C@H]3C2)cc1	.	95	-	-	.
CN(C)c1ccc(N=Nc2ccc(C(=O)O)cc2)cc1	-	-	.	-	-
c1ccc(CNCCCNCCCCNCCCNCc2ccccc2)cc1	-	-	.	25	-
Cc1noc(C)c1S(=O)(=O)Nc1cccc2c1O[C@H](CN(C)C(=O)NC1CCCCC1)[C@H](C)CN([C@H](C)CO)C2=O	.	-	-	-	-
C[C@@H](NC(=O)c1ncn2c1c(=O)[nH]c1ccc(Br)cc12)c1ccccc1	33	-	-	-	-
COc1cccc(NC(=O)Nc2ccc3c(c2)C(=O)N(C)C[C@@H](OC)[C@H](C)CN[C@@H](C)CO3)c1	.	54	-	-	-
C#CC[N+](C)(C)CCCCCCCC	-	-	.	-	-
COCC(=O)Nc1ccc2c(c1)C(=O)N(C)C[C@H](OC)[C@@H](C)CN(Cc1cccnc1)[C@@H](C)CO2	.	-	-	-	-
Cc1cc(-c2nn(-c3ccccc3F)cc2CN2CCC(O)CC2)c(C)s1	-	-	-	-	-
CN(C)C(=O)c1cccc(-c2cnc3c(NC=O)cc(-c4ccccc4N(C)C)cn23)c1	-	-	-	-	-
Cc1nnc(N/N=C/c2cc(C)n(-c3ccc(F)cc3)c2C)n1N	-	-	.	54	-
C#CCOCCOCCOCCNc1nc(N2CCN(C(=O)[C@H](CCCCN)n3cc(CN)nn3)CC2)nc(N2CCN(C(=O)[C@H](CCCCN)n3cc([C@@H](N)CC(N)=O)nn3)CC2)n1	-	-	-	40	-
CN(C)c1ccc(C=c2c3ccccc3n3c2cc(-c2ccc(Cl)cc2)[n+]3C)cc1	?	-	.	58	-
C[C@@H]1CN([C@H](C)CO)C(=O)c2cc(NC(=O)CCC(F)(F)F)ccc2O[C@@H](C)CCCCO[C@@H]1CN(C)S(=O)(=O)c1cccs1	.	-	-	-	.
Cc1ccc(S(=O)(=O)N(C)C[C@@H]2Oc3ccc(N(C)C)cc3C(=O)N([C@H](C)CO)C[C@H]2C)cc1	.	-	-	-	.
CN(C)C(=O)c1cccc(-c2cnc3c(NC=O)cc(-c4ccccc4Cl)cn23)c1	35	-	-	-	-
CC1=NN(c2ccccc2)C(=O)/C1=C\C=C1\N(C)c2ccccc2C1(C)C	-	.	.	.	-
NC(=O)c1cc(Cl)cn(-c2ccccc2)c1=O	-	-	-	50	-
O=C(/C=C/c1ccccc1)c1ccc(NC2=NCCCS2)cc1	-	-	-	-	-
COc1ccc(C#Cc2ccc([C@H]3[C@@H](CO)N4CCCCN(C(=O)Nc5cccc(F)c5)C[C@H]34)cc2)cc1	.	.	51	.	.
Cc1cc(N2CCN(c3ccc([N+](=O)[O-])c4cccnc34)CC2)c2ccccc2n1	105	.	.	.	.

Screening data deposited in PubChem by Broad Institute.
